As usually defined, the inhibition is the drop in the measured response relative to a control, in per cent. A word on the Ki: it is a dissociation constant, usually derived from enzyme kinetics or from competition with a known ligand.

The structures appear in SMILES notation. Activity calls are given as the source filed them. No cut-off for these calls is given here.

Series [1] has as its target MMP-2/MMP-14 (Homo sapiens) (UniProt P50281+P08253). Kind of series: Selectivity ratio of Ki for human recombinant MMP-14 catalytic domain to Ki for human recombinant MMP-2.
The species named for a further series is Homo sapiens. The series can be described thus: Selectivity ratio of Ki for human recombinant MMP-8 catalytic domain to Ki for human recombinant MMP-2.
The target in series [2] is MMP-2/MMP-9 (Homo sapiens) (UniProt P08253+P14780). The series can be described thus: Selectivity ratio of Ki for human recombinant MMP-9 catalytic domain to Ki for human recombinant MMP-2.
The target of series [3] is T1, Matrilysin (Homo sapiens) (UniProt P09237).
T1 sequence (whole entry): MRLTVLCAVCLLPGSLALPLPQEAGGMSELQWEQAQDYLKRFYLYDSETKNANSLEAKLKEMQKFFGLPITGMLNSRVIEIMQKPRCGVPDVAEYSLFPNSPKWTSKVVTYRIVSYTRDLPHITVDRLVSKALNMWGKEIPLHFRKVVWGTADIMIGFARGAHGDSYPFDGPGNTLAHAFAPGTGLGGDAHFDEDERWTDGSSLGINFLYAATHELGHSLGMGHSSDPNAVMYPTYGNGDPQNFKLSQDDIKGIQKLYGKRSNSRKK
The series can be described thus: Inhibition of human recombinant MMP-7 at 50 uM by fluorescence spectrophotometric analysis relative to control.

Series [4] has as its target Stromelysin-1 (Homo sapiens) (UniProt P08254). Kind of series: Inhibition of human recombinant MMP-3 catalytic domain at 50 uM by fluorescence spectrophotometric analysis relative to control.
In series [5] the target is T2, Interstitial collagenase (Homo sapiens) (UniProt P03956).
T2 sequence (whole entry): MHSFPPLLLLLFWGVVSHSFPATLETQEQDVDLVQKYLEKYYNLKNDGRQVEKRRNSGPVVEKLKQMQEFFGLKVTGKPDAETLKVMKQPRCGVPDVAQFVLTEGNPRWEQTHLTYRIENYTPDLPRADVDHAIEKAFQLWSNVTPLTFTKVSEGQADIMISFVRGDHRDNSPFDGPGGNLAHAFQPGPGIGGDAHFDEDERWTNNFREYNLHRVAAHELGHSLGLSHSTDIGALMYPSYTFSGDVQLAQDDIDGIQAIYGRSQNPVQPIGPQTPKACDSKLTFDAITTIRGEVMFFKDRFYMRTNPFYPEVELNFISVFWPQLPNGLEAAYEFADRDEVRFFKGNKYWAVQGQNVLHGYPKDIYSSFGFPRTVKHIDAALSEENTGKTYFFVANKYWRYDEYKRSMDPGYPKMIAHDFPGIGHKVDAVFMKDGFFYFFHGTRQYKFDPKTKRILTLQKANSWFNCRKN
The series can be described thus: Inhibition of human recombinant MMP-1 catalytic domain at 50 uM by fluorescence spectrophotometric analysis relative to control.

In series [6] the target is T3, Matrix metalloproteinase-14 (Homo sapiens, UniProt P50281). Kind of series: Inhibition of human recombinant MMP-14 catalytic domain using MOCAcPLGLA2pr(Dnp)AR-NH2 as substrate at 50 uM by fluorescence spectrophotometric analysis relative to control.
The target of series [7] is T4, Matrix metalloproteinase-9 (Homo sapiens, UniProt P14780). The series can be described thus: Inhibition of human recombinant MMP-9 catalytic domain using MOCAcPLGLA2pr(Dnp)AR-NH2 as substrate at 50 uM by fluorescence spectrophotometric analysis relative to control.
T4 sequence (P14780 whole entry, the tested form may be a part): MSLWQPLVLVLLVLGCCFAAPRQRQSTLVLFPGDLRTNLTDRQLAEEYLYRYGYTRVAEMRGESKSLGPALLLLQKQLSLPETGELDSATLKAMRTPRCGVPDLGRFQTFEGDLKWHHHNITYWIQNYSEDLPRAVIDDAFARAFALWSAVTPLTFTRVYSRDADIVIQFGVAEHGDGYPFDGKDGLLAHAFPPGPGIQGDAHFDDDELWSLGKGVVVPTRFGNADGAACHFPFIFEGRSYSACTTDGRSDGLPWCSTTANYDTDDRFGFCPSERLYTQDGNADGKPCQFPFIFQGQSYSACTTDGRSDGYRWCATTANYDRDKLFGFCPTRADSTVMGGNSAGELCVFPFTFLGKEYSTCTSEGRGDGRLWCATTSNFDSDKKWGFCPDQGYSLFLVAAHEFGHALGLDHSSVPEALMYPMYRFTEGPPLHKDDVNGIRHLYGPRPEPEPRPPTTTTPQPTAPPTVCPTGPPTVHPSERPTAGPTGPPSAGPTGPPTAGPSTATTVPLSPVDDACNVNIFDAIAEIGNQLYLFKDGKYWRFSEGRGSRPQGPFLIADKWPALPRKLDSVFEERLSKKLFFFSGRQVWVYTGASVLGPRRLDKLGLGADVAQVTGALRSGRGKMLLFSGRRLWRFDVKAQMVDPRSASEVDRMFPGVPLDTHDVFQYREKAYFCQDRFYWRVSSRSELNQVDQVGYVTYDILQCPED
In series [8] the target is 72 kDa type IV collagenase (Homo sapiens, UniProt P08253). Kind of series: Inhibition of human recombinant MMP-2 using MOCAcPLGLA2pr(Dnp)AR-NH2 as substrate by fluorescence spectrophotometric analysis.
Sequence of 72 kDa type IV collagenase (P08253 whole entry, the tested form may be a part): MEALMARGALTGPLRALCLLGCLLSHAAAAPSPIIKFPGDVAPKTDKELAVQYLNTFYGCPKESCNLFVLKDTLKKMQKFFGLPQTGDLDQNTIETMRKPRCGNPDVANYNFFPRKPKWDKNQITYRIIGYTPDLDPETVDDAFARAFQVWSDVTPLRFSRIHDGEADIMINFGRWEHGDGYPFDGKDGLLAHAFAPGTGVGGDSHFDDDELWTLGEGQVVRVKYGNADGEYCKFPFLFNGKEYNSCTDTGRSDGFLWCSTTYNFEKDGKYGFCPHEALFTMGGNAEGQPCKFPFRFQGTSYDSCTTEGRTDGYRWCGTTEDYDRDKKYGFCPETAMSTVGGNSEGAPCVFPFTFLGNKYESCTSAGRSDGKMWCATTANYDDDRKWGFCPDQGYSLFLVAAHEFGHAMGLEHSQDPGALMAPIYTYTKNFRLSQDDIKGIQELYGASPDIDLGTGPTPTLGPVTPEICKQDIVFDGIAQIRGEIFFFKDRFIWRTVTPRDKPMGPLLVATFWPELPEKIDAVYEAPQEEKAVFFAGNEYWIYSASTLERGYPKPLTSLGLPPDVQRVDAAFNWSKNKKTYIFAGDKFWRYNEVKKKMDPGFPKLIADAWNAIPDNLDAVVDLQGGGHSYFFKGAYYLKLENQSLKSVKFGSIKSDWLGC
Series [9] addresses T3, Matrix metalloproteinase-14. Kind of series: Inhibition of human recombinant MMP-14 catalytic domain using MOCAcPLGLA2pr(Dnp)AR-NH2 as substrate by fluorescence spectrophotometric analysis.
Series [10] has as its target T4, Matrix metalloproteinase-9. Kind of series: Inhibition of human recombinant MMP-9 catalytic domain using MOCAcPLGLA2pr(Dnp)AR-NH2 as substrate by fluorescence spectrophotometric analysis.
In another series the test system is Liver. Kind of series: Half life in rat liver S9 fraction at 10 uM by reversed-phase UPLC/ESI-MRM analysis. In kind it is ADME, subcellular. The note with it: s9, 10 µM. The method, boiled down: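 Male rat liver S9 (1.0 mg) with 0.5 mM NADPH and 10 µM compound (both final) in 50 mM potassium phosphate, pH 7.4, at 37 °C, sampled over time. Aliquots were stopped with acetonitrile containing internal standard, and the supernatant was run by UPLC/ESI-MRM. Half-lives used first-order kinetics on peak-area ratios to internal standard.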

In the case of `CCCNC(=O)Nc1ccc(Oc2ccc(S(=O)(=O)CC3CS3)cc2)cc1` (stereo not given), the Ratio Ki (in series [1]; in the series listed under Homo sapiens; in series [2]) was 20 throughout. Further, the inhibition result in series [3] and in series [5] was “inactive” each time. Further, the inhibition in series [4] was 18%; in [6] it was 8%; in [7] it was 7%. The Ki in [8] worked out at 560 nM.

With `CC(C)OC(=O)Oc1ccc(Oc2ccc(S(=O)(=O)CC3CS3)cc2)cc1` (stereo not given), the Ratio Ki in [2] came out at 2. Also, the figures for the inhibition in series [3] and in series [4] were 13% and 9%, respectively. In addition, in series [5], the inhibition entry is “inactive”. In addition, the inhibition constant (Ki) came out at 3000 nM in series [9], 1300 nM in series [10] and 480 nM in series [8].

Take `CCOC(=O)Nc1ccc(Oc2ccc(S(=O)(=O)CC3CS3)cc2)cc1` (stereo not given): the t1/2 in the series on Liver stood at 24.8 min. Further, the inhibition entry in series [3] and in series [5] was “inactive” in each case. Also, the inhibition in [4] was determined as 37%. For the same compound, the results for the Ki in series [9] and in series [8] were 1900 nM and 290 nM, respectively.

Take `CNC(=O)Oc1ccc(Oc2ccc(S(=O)(=O)CC3CS3)cc2)cc1` (stereo not given): the Ratio Ki (in series [1]; in the series listed under Homo sapiens; in [2]) was 20 throughout. For the same compound, the inhibition in series [3] was found to be 6%; in series [4] it was 30%; in [5], 8%. Besides, the Ki in series [9] worked out at 12000 nM; in [10] it was 10000 nM; in [8], 390 nM.

In the case of `CCCOC(=O)Nc1ccc(Oc2ccc(S(=O)(=O)CC3CS3)cc2)cc1` (stereo not given), in series [2], the Ratio Ki turned out to be 2. The inhibition result in [3] and in [5] was “inactive” throughout. The inhibition in series [4] amounted to 27%. In addition, the Ki amounted to 2100 nM in [9], 1100 nM in series [10] and 490 nM in series [8].

In the case of `CCCNC(=O)Oc1ccc(Oc2ccc(S(=O)(=O)CC3CS3)cc2)cc1` (stereo not given), the Ratio Ki (in series [1]; in the series filed under Homo sapiens; in series [2]) was 20 throughout. Moreover, the inhibition in [3] is 2%; in series [4], 38%. The inhibition entry in [5] is “inactive”. The Ki in series [9] stood at 27000 nM; in series [10], 52000 nM; in series [8], 760 nM.

Regarding `CC(C)NC(=O)Nc1ccc(Oc2ccc(S(=O)(=O)CC3CS3)cc2)cc1` (stereo not given), the Ratio Ki (in [1]; in the series filed under Homo sapiens; in series [2]) was 20 each time. For the same compound, the inhibition in series [3] stood at 6%; in series [4], 4%; in series [6], 37%; in series [7], 26%. For the same compound, the inhibition entry in series [5] is “inactive”. Moreover, in [8], the Ki is 420 nM.

Compound `O=S(=O)(CC1CS1)c1ccc(Oc2ccc(O)cc2)cc1` (stereo not given) had a t1/2 with Liver of 23.5 min.

For `CCCOC(=O)Oc1ccc(Oc2ccc(S(=O)(=O)CC3CS3)cc2)cc1` (stereo not given), the Ratio Ki in [2] was determined as 2. Moreover, the inhibition is 10% in series [3] and 29% in series [4]. For the same compound, the inhibition entry in series [5] is “inactive”. Besides, the Ki in [9] is 2800 nM; in [10] it was 1000 nM; in [8], 310 nM.

With `CNC(=O)Nc1ccc(Oc2ccc(S(=O)(=O)CC3CS3)cc2)cc1` (stereo not given), the Ratio Ki (in series [1]; in the series listed under Homo sapiens; in [2]) was 20 throughout. The inhibition in [3] is 8%; in [4] it was 21%. Moreover, the inhibition result in series [5] is “inactive”. Moreover, the inhibition constant (Ki) was found to be 19000 nM in series [9], 9900 nM in [10] and 240 nM in [8].

`CC(C)OC(=O)Nc1ccc(Oc2ccc(S(=O)(=O)CC3CS3)cc2)cc1` (stereo not given): in series [2], the Ratio Ki is 2. Besides, the inhibition entry in [3], in series [4] and in series [5] was “inactive” each time. Moreover, the inhibition constant Ki in series [9] was determined as 2500 nM; in series [10], 2700 nM; in series [8] it was 680 nM.
